Screening data: PubChem, The Scripps Research Institute Molecular Screening Center
An excerpt weighted towards active compounds, which were near 4.7% of everything screened.
m5-HT2A agonist = activates the mouse 5-HT2A serotonin receptor; P35363; CHO-K1 mHTR2A beta-arrestin complementation, luminescence; percent of 30 µM serotonin response; activation, % at 7.6 µM; hit rate 0.66% among 360,000;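 active = activation above a run cutoff, the mean activation of all tested compounds plus 3 SD, cut at about 14% in these data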
MC4R ag barr = human MC4R agonism via beta-arrestin; U2OS MC4R beta-arrestin complementation, luminescence; percent of melanotan II response, DMSO zero; activation, % at 8.9 µM; hit rate 0.98% among 360,000; AID 540308;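 active = activation above a per-plate cutoff, the mean activation of sample wells on that plate plus 3 SD, cut at about 8% in these data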
Target sequence (P32245 whole entry, looked up): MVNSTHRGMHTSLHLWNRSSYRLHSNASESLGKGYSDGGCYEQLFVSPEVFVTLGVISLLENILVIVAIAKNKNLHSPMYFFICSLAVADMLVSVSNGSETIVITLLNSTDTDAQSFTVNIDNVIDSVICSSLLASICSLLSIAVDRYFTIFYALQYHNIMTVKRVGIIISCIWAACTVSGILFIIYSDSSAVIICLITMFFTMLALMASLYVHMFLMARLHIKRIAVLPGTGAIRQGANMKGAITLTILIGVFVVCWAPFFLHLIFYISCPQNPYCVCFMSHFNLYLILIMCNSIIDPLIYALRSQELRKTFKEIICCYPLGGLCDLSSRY
MC4R antagonist = antagonists of human melanocortin 4 receptor (MC4R) | hit rate 0.48% among 360,000 | MC4R-expressing cells, MTII-stimulated cAMP, LANCE TR-FRET | P32245 | inhibition, % at 6.5 µM;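 active = inhibition above its plate's cutoff, the mean of tested wells on that plate plus 3 SD, cut at about 29% in these data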
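Assay system: U2OS cells stably expressing human melanocortin 4 receptor (MC4R) / Dosing: 6.5 µM / Timing: compound 30 min, challenge 1 h, detection 1 h / Measured by: Eu-cAMP/anti-cAMP TR-FRET, emission 671 nm / Replicates: singlicate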
AHR activator = human AHR activation. activation, % at 5 µM. AHR-responsive luciferase reporter cells, luminescence. P35869. AID 2796. hit rate 2.5% among 320,000; in the data active = activation above about 47%
FXN GAA850 act = activators of GAA850 frataxin (FXN) promoter; activation, % at 6 µM; hit rate 0.56% among 360,000; AID 540364; HEK293 lucGAA850 FXN promoter luciferase reporter, 24 h; percent of 10 µM SAHA response;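 active = activation above the average of all compounds screened plus 3 SD, cutoff fixed separately per campaign, cut at about 7.5% in these data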
cAMP nonselect = U2OS forskolin cAMP inhibition counter-screen | parental U2OS, LANCE TR-FRET | shares compounds with MC4R antagonist | hit rate 26% among 1,600 | inhibition, % at 6.5 µM;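 active = mean inhibition over triplicates above the low-control well mean plus 3 SD, set per campaign, cut at about 13% in these data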;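 note: signal is single emission at 671 nm which falls as cellular cAMP rises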
MC4R cAMP antag = human MC4R cAMP antagonism confirmation | MC4R-expressing cells, MTII-stimulated cAMP, TR-FRET | inhibition, % at 6.5 µM | hit rate 27% among 1,600 | shares compounds with MC4R antagonist | AID 602195; in the data active = inhibition above about 29%
Each line names hits and unclear results; the compound was inactive in the other large screens (follow-up assays come after a bar, where shown).

CCCC(=O)N1CCC1(C)C(=O)NS(=O)(=O)c1cccc(C)c1 (stereo not given)	none (no result: AHR activator)
Cc1nc(-c2ccc3c(c2)OCO3)cs1	none
CN1C(=O)CC(C(=O)Nc2ccccc2F)SC1=Nc1ccc2c(c1)OCO2 (stereo not given)	MC4R antagonist 33 | cAMP nonselect inactive | MC4R cAMP antag inactive
C/C(=N/NC(=O)c1cnccn1)c1ccncc1	none
CC(NC(=O)Cn1ncc(Cl)c(Cl)c1=O)C12CC3CC(CC(C3)C1)C2 (stereo not given)	MC4R antagonist 81 | cAMP nonselect 32 | MC4R cAMP antag 46
CSCCC(NC(=O)c1ccc([N+](=O)[O-])cc1Cl)C(=O)OCC(=O)C12CC3CC(CC(C3)C1)C2 (stereo not given)	MC4R antagonist 33 | cAMP nonselect inactive | MC4R cAMP antag inactive
Cc1ccc(S(=O)(=O)N2CCOCC2)cc1NC(=O)COc1ccccc1Cc1ccccc1	none
C=CCN(C(=O)CNS(=O)(=O)c1ccccc1)C(C(=O)NCCOC)c1cccnc1 (stereo not given)	MC4R antagonist 29 | cAMP nonselect inactive | MC4R cAMP antag inactive
COc1ccc(C2CC(=O)N(CC(=O)NCC3CCCO3)c3ccccc3S2)cc1OC (stereo not given)	none
COc1cc(OC)cc(OC(=O)C2CCN(C(=O)c3ccc(Cl)cc3)CC2)c1	MC4R antagonist 29 | cAMP nonselect inactive | MC4R cAMP antag inactive
O=C1NC(=O)/C(=C\c2ccc(OCc3ccccc3)cc2)S1	none
O=C(Nc1sc2c(c1C(=O)NCC1CCCO1)CCCC2)c1cccs1 (stereo not given)	MC4R antagonist 31 | cAMP nonselect inactive | MC4R cAMP antag inactive
O=C(NCc1ccccc1)C(c1ccccc1)n1c(=O)c(-c2cc3ccccc3[nH]2)nc2ccccc21 (stereo not given)	none (no result: MC4R ag barr, MC4R antagonist, AHR activator, FXN GAA850 act)
O=C(NC(=S)Nc1cc(S(=O)(=O)N2CCOCC2)ccc1N1CCOCC1)c1ccco1	MC4R antagonist 37 | cAMP nonselect inactive | MC4R cAMP antag inactive
O=C(CSCc1ccc(Cl)cc1Cl)Nc1ccccc1C(=O)Nc1ccc(C(=O)O)cc1	MC4R antagonist 30 | cAMP nonselect inactive | MC4R cAMP antag inactive
Cc1cccc(CS(=O)(=O)c2ncc(Cl)c(C(=O)NCc3ccccc3)n2)c1	MC4R antagonist 52 | cAMP nonselect 27 | MC4R cAMP antag 57
COc1c(OC(C)=O)ccc(/C=C/c2ccc3cccc(OCc4ccccc4)c3n2)c1[N+](=O)[O-]	none
Cc1ccc(S(=O)(=O)N2CCN(C(=O)COC(=O)c3cnc(C)cn3)CC2)c(C)c1	none
CCc1nnc(NC(=O)c2oc3ccc(Br)cc3c2C)s1	none
CCOc1ccc(C(=O)OCC(=O)NCc2ccccc2)cc1OCC	none
Clc1ccc(-c2nnc(-c3ccco3)nc2N2CCCCC2)cc1	MC4R antagonist 29 | cAMP nonselect inactive | MC4R cAMP antag inactive
CCCCN(c1ccccc1)S(=O)(=O)c1cccc(C(=O)Nc2c(C)n(C)n(-c3ccccc3)c2=O)c1	none (no result: AHR activator)
Cc1[nH]c(C)c(C(=O)/C=C/c2ccc([N+](=O)[O-])cc2)c1C	MC4R antagonist 31 | cAMP nonselect inactive | MC4R cAMP antag 31
COC(=O)[C@H](CC(C)C)N(Cc1ccccc1)S(=O)(=O)N(Cc1ccc(OC)cc1)[C@@H](CC(C)C)C(=O)OC	none
O=C(O)CSc1nnc2c(n1)[nH]c1ccccc12	none
O=C1NC(=O)/C(=C\c2ccccc2OCc2ccccc2)S1	MC4R antagonist 39 | cAMP nonselect inactive | MC4R cAMP antag inactive
CC(C)(C)Nc1nc(NCc2cccnc2)nc(N2CCOCC2)n1	none
Cc1[nH]n(-c2ccccc2)c(=O)c1N=Nc1ccc(C(=O)O)cc1	none
CS(=O)(=O)c1ccc2nc(NC(=O)c3ccco3)sc2c1	none
COc1ccc(COc2cc(-c3cccc(OC)c3)nc3ccc(NC(=O)c4cccnc4)cc23)cc1	MC4R antagonist 33 | cAMP nonselect inactive | MC4R cAMP antag inactive
CCCCNC(=O)CN1C(=O)CSc2ccc(S(=O)(=O)N3CCOCC3)cc21	MC4R antagonist 55 (no result: AHR activator) | cAMP nonselect inactive | MC4R cAMP antag inactive
Clc1ccc2nc(CSc3nnc(-c4c[nH]c5ccccc45)o3)cn2c1	none (no result: AHR activator)
CC(Sc1ccsc1[N+](=O)[O-])C(=O)NCc1ccccc1 (stereo not given)	none (no result: m5-HT2A agonist, MC4R ag barr, MC4R antagonist, FXN GAA850 act)
OC(COCc1ccccc1)CN1CCc2ccccc2C1 (stereo not given)	none
CC(C)Cc1ccc(-c2cc3nc(NCCc4ccc(S(N)(=O)=O)cc4)ccn3n2)cc1	MC4R antagonist 29 (no result: AHR activator) | cAMP nonselect inactive | MC4R cAMP antag inactive
COc1ccccc1CNC(=O)C(C)Sc1ccsc1[N+](=O)[O-] (stereo not given)	MC4R antagonist 30 | cAMP nonselect inactive | MC4R cAMP antag inactive
CCS(=O)(=O)c1ccc2oc(Nc3cccc(OC)c3)nc2c1	MC4R antagonist 31 | cAMP nonselect inactive | MC4R cAMP antag inactive
CCOc1ccccc1OCC(=O)Oc1ccc(C)c(C)c1	MC4R antagonist 29 | cAMP nonselect inactive | MC4R cAMP antag inactive
CCn1c(CO)nc2c1c(=O)[nH]c(=O)n2Cc1ccccc1	MC4R antagonist 31 | cAMP nonselect inactive | MC4R cAMP antag inactive
O=C(/C=C/c1ccc(Cl)cc1)c1ccc([N+](=O)[O-])o1	MC4R antagonist 40 | cAMP nonselect inactive | MC4R cAMP antag inactive
Nc1nnc2cc(Br)ccc2n1	none (no result: AHR activator)
CCOC(=O)Cc1cc(=O)n2[nH]cc(-c3ccc(Cl)cc3)c2n1	MC4R antagonist 30 | cAMP nonselect inactive | MC4R cAMP antag inactive
S=c1[nH]nc(-c2ccc3ccccc3n2)n1-c1cc(Cl)cc(Cl)c1	MC4R antagonist 32 | cAMP nonselect inactive | MC4R cAMP antag inactive
O=C(N/N=C\c1cn[nH]c1-c1ccccc1)c1ccc([N+](=O)[O-])cc1	none
Cc1csc(N=Cc2ccc([N+](=O)[O-])o2)n1	none (no result: AHR activator)
Cc1cc(-c2ccc(C(C)C)c(S(=O)(=O)Nc3cc(C)on3)c2)on1	none
COc1cccc(C(=O)OCC(=O)Nc2cc(C)on2)c1OC	none
O=C(O)COc1ccccc1/C=C1\C(=O)Nc2ccc(Br)cc21	none
C=CCc1ccc(OCCn2cncn2)c(OC)c1	none
